Assays:
[1] = molecular target: Recombinant TryR from T. brucei (Trypanosoma brucei brucei, UniProt P39051); test: DTNB-coupled colourimetric TryR screening/potency assay; assay type: biochemical
[2] = system: bloodstream form T. brucei brucei single marker; test: Trypanosome growth assay; assay type: cell-based; settings: Trypanosoma brucei, 73 h, read-out: EC50 Parasite
Outline: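 Bloodstream-form T. b. brucei single marker in HMI9-T with 10% FCS, 2000 cells/well, added to plates pre-stamped with test compound; media-only column as blank. Ten points from 15 μm to 0.5 nm or 50 μm to 2 nm; final DMSO 0.5%. Incubated 69 h at 37°C, 5% CO2, then resazurin (final 50 μm) for 4 h; fluorescence at ex 528/em 590 nm.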

[3] = molecular target: TryR (Trypanosoma brucei brucei, UniProt P39051); test: Mode of inhibition studies on TryR; assay type: biochemical; settings: for Inhibitor constants Ki′: T[S]2 varied, mixed inhibition, second constant; for Mode of inhibiton: TryR, global nonlinear fit of 1/v vs 1/[S] data
Outline: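 TryR with 150 μm NADPH, 50 μm DTNB, 20 mU/mL enzyme in 40 mm HEPES, 1 mm EDTA, pH 7.4. Three test-compound levels plus an inhibitor-free row. Started with T[S]2 over 12 points, 500 to 5.8 μm. NADPH was also varied at fixed T[S]2. Rates from linear A412 rise, inspected as 1/v vs 1/[S], then globally fitted to competitive, mixed or uncompetitive equations.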

[4] = molecular target: T1, human glutathione reductase (Homo sapiens, UniProt P00390); test: Glutathione reductase; assay type: biochemical
T1 sequence (P00390 44-522): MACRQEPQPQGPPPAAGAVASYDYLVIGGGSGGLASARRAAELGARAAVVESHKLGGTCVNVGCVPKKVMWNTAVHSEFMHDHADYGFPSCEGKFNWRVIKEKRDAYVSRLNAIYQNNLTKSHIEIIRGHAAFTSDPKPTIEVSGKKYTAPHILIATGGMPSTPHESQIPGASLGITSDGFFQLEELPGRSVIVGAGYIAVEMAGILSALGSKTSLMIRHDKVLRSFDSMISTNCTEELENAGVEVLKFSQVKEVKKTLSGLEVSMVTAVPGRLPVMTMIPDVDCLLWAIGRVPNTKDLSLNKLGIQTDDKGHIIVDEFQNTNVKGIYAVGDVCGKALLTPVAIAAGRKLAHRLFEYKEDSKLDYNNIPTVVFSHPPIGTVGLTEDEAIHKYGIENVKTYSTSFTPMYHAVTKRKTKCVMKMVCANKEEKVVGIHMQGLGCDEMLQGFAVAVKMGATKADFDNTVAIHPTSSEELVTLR

Chain of Recombinant TryR from T. brucei (P39051 whole entry): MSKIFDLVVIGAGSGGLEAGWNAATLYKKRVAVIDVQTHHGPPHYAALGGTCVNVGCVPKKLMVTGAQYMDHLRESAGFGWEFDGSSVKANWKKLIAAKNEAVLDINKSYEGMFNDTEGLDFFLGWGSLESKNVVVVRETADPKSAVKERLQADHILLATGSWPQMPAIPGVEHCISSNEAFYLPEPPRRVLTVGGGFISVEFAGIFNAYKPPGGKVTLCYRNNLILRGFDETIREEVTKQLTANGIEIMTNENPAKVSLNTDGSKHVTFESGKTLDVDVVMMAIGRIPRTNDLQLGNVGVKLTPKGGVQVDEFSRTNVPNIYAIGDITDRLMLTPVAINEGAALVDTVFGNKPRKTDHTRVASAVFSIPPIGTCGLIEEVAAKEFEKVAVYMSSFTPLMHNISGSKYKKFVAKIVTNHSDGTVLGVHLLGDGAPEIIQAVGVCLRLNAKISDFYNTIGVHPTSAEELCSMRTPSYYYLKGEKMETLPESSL
Chain of TryR (P39051 whole entry): as above

IC50 [1] [µM]	Ki [3] [µM]	Inhibitor constants Ki′ [3] [µM]	Mode of inhibiton [3]	IC50 [4] [µM]	SMILES	EC50 [2] [µM]
12.1	–	–	–	–	Cc1ccc(-c2cc(C(=O)NCc3ccccn3)c3ccccc3n2)o1 [Compound 11, 2-(5-Methylfuran-2-yl)-N-(pyridin-2-ylmethyl)quinoline-4-carboxamide]	–
3.1	–	–	–	–	Cc1ccc(-c2cc(C(=O)NCCN(C)C)c3cc(Cl)ccc3n2)o1 [Compound 8, 6-Chloro-N-(2-(dimethylamino)ethyl)-2-(5-methylfuran-2-yl)quinoline-4-carboxamide]	–
32.4	–	–	–	–	CN(C)CCNC(=O)c1cc(-c2ccco2)nc2ccc(Br)cc12 [Compound 20, 6-Bromo-N-(2-(dimethylamino)ethyl)-2-(furan-2-yl)quinoline-4-carboxamide]	–
4.2	3 ± 0.2	4.3 ± 0.3	linear mixed	74.2	Cc1ccc(-c2cc(C(=O)NCCN3CCOCC3)c3cc(Br)ccc3n2)o1 [Compound 4, 6-Bromo-2-(5-methylfuran-2-yl)-N-(2-morpholinoethyl)quinoline-4-carboxamide]	25.6
> 100	–	–	–	–	Cc1ccc(-c2cc(C(=O)NCCc3ccccc3)c3cc(Br)ccc3n2)o1 [Compound 25, 6-bromo-2-(5-methylfuran-2-yl)-N-phenethylquinoline-4-carboxamide]	–
5.7	–	–	–	–	Cc1ccc(-c2cc(C(=O)NCCN(C)C)c3ccc(Br)cc3n2)o1 [Compound 9, 7-Bromo-N-(2-(dimethylamino)ethyl)-2-(5-methylfuran-2-yl)quinoline-4-carboxamide]	–
14.4	–	–	–	–	Cc1ccc(-c2cc(C(=O)NCCN(C)C)c3ccccc3n2)o1 [Compound 12, N-(2-(Dimethylamino)ethyl)-2-(5-methylfuran-2-yl)quinoline-4-carboxamide]	32.1
4.7	2 ± 0.1	3.0 ± 0.2	linear mixed	33.4	Cc1ccc(-c2cc(C(=O)NCc3ccccn3)c3cc(Br)ccc3n2)o1 [Compound 5, 6-Bromo-2-(5-methylfuran-2-yl)-N-(pyridin-2-ylmethyl)quinoline-4-carboxamide]	18.7
1.1	–	–	–	–	CNCCNC(=O)c1cc(-c2ccc(C)o2)nc2ccc(Br)cc12 [Compound 2, 6-Bromo-N-(2-(methylamino)ethyl)-2-(5-methylfuran-2-yl)quinoline-4-carboxamide]	6

Second part, the molecule before the results:

SMILES	IC50 [1] [µM]	Ki [3] [µM]	Inhibitor constants Ki′ [3] [µM]	Mode of inhibiton [3]	IC50 [4] [µM]	EC50 [2] [µM]
Cc1ccc(-c2cc(C(=O)NCCN(C)C)c3cccc(Br)c3n2)o1 [Compound 10, 8-Bromo-N-(2-(dimethylamino)ethyl)-2-(5-methylfuran-2-yl)quinoline-4-carboxamide]	5.8	–	–	–	–	19.2
Cc1ccc(-c2cc(C(=O)NCc3ccccc3)c3cc(Br)ccc3n2)o1 [Compound 15, N-Benzyl-6-bromo-2-(5-methylfuran-2-yl)quinoline-4-carboxamide]	> 100	–	–	–	–	–
Cc1ccc(-c2cc(C(=O)NCCN(C)C)c3cc(Br)ccc3n2)o1 [Compound 1, 6-Bromo-N-(2-(dimethylamino)ethyl)-2-(5-methylfuran-2-yl)quinoline-4-carboxamide]	1.7	1.6 ± 0.2	3.2 ± 0.3	linear mixed	> 100	10.3
Cc1ccc(-c2cc(C(=O)NCCN(C)C)c3cc(Br)ccc3n2)s1 [Compound 22, 6-Bromo-N-(2-(dimethylamino)ethyl)-2-(5-methylthiophen-2-yl)quinoline-4-carboxamide]	> 100	–	–	–	–	–
Cc1ccc(-c2cc(C(=O)NCC[N+](C)(C)C)c3cc(Br)ccc3n2)o1 [Compound 3, 6-Bromo-N,N,N-trimethyl-2-(2-(5-methylfuran-2-yl)quinoline-4-carboxamido)ethanaminium iodide]	1.2	–	–	–	–	> 50
Cc1ccc(-c2cc(C(=O)NCCN(C)C)c3cc(F)ccc3n2)o1 [Compound 26, N-(2-(dimethylamino)ethyl)-6-fluoro-2-(5-methylfuran-2-yl)quinoline-4-carboxamide]	> 100	–	–	–	–	–

— publication PMC2855869 (Chemmedchem, 2009)
